Rows were chosen to be rich in hits. Some 1.7% of all compounds tested hit in one or more screens of this group.
EBNA-1 inhibitor: blocks EBNA-1 binding to DNA | EBNA-1 DNA binding, fluorescence polarization | inhibition, % at 14.8 µM | 300,000 compounds, 0.34% hits | AID 1950; in the data active means inhibition above about 28%
MEX-5 binding: C. elegans MEX-5 TCR-2 RNA binding activity; 300,000 compounds, 0.38% hits; MEX-5/FITC-TCR2 RNA binding, fluorescence polarization; stronger effect = lower value; activity score (negative = inhibition of binding), % at 10 µM; AID 1832; Q9XUB2;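 active means inhibition past about -25% in most replicates, and total fluorescence under double the plate's negative control median, limit read from the data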;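 further: 0% = DMSO and -100% = 5 µM competing unlabeled TCR2 RNA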
EBV gp42 block: blocks Epstein-Barr virus glycoprotein 42 binding. Fluorescence polarization binding assay, mP read-out. inhibition, % (tested at 21.74 µM). 220,000 compounds, 0.42% hits; in the data active means inhibition above about 50%
Target sequence (Q1HVG2 whole entry, looked up): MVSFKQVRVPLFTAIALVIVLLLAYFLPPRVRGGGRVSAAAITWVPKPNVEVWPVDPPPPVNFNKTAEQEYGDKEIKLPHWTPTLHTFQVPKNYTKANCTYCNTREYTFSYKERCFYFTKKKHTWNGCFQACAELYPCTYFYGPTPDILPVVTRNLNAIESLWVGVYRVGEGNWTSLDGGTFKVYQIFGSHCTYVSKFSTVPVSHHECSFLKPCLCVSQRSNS
ZTA DNA inh: ZTA (EBV) inhibition in EBNA-1 counter-screen | P03206 | ZTA-DNA binding, fluorescence polarization | inhibition, % at 11 µM | 320,000 compounds, 0.15% hits | AID 2234; in the data active means inhibition above about 33%
Target sequence (P03206 whole entry, looked up): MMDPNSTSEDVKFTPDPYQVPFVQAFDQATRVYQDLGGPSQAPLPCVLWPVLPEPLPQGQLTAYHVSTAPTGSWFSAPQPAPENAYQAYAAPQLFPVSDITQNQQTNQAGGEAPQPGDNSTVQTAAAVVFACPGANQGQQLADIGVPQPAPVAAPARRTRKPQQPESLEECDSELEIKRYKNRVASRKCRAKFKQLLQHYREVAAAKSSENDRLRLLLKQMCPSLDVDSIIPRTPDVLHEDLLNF
core dimer inh: blocks dimerization of HCV core protein | TR-FRET GST/Flag-core106 dimerization, 1536-well | AID 1899 | inhibition, % at 5 µM | 300,000 compounds, 0.33% hits;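 active means inhibition above the mean of all tested compounds plus 3 SD, set per screening campaign, cut at about 45% in these data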
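Material: GST/Flag-tagged HCV core106 proteins. Incubation: 4 h, 22.5 °C incubation. Read-out basis: inhibition (%) from 671 over 617 nm ratio. Measured by: TR-FRET, excitation 340 nm, emission 617 and 671 nm.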
HCV NS3 hel inh: inhibitors of Hepatitis C virus NS3 helicase; NS3 helicase DNA unwinding, Cy5 molecular beacon fluorescence; inhibition, % at 10.9 µM; 290,000 compounds, 0.56% hits; AID 1800;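 active means inhibition above the mean of all tested compounds plus 3 SD, set per campaign, cut at about 35% in these data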;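 further: 0% = DMSO wells and 100% = thioflavine S control wells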
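Control set: DMSO versus 110 µM thioflavine S; Material: NS3 helicase fragment of HCV; Measured by: Cy5 fluorescence at 0 and 60 min, beacon hairpin quenching; Read-out basis: percent inhibition from t60/t0 fluorescence ratio; Times: reaction time 60 min, 25 °C; Repeats: single replicate; Compound dosing: single dose, 10.9 µM nominal final, DMSO 0.8% final.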
* = called active by the depositor; · = no result shown.

SMILES	EBNA-1 inhibitor	MEX-5 binding	EBV gp42 block	ZTA DNA inh	core dimer inh	HCV NS3 hel inh
COc1cc(CNc2ccc(N3CCCC3)cc2)ccc1OCc1ccccc1	74*	·	12	76*	6	10
CCOC(=O)c1c(NC(=O)C2C3C=CC(CC3)C2C(=O)O)sc(C)c1C (stereo unspecified)	1	-1	-15	19	2	3
Cc1sc2nc[nH]c(=S)c2c1-c1ccccc1	12	1	-4	18	0	15
C#CCOc1ccccc1CNC1CCN(Cc2ccccc2)CC1	0	1	·	7	-9	-14
Cc1[nH]c2ccccc2c1/C=N/NC(=S)NC(C)C	-6	-26*	2	9	-11	-6
O=C(CCC(=O)N1CCOCC1)NCCc1ccc(Cl)cc1Cl	-1	-3	·	4	11	2
Cc1ccc(C)c(NC(=O)CN(C)C(=O)c2ccccc2Cc2ccccc2)c1	3	2	·	-8	-3	·
C=CCOc1cccc(C2C(C(=O)c3ccc(C)o3)=C(O)C(=O)N2c2nccs2)c1 (stereo unspecified)	5	-49*	179*	16	20	9
Cc1ccc(S(=O)(=O)NCC(=O)OC(C)C(=O)NC(=O)NC2CCCCC2)cc1C (stereo unspecified)	·	·	·	-12	·	·
CC(C)(C)c1ccc(/C([O-])=C(/C(=S)NCc2ccco2)[n+]2ccccc2)cc1	17	1	2	-7	53*	14
CCOc1c(Br)cc(CNC2CCCCCCC2)cc1OC	-16	5	4	1	4	-12
Cc1cccc(N2CSC3=C(C#N)C(c4ccc(C)o4)CC(=O)N3C2)c1 (stereo unspecified)	2	0	25	13	84*	20
CCOC(=O)c1c(-c2ccc(C)o2)csc1NC(=S)NC(=O)c1cccs1	6	-34*	-15	11	13	11
CCN(CC)c1ccc(/C=C(/C#N)c2nc3ccccc3[nH]2)c(OC(C)C)c1	-5	-33*	48	-20	3	-8
CCCOc1ccc(CNC(=S)Nc2ccccc2)cc1Cl	0	2	·	-1	-2	7
CN1CCN(C(=O)c2cccc(S(=O)(=O)N3CCCC3)c2)CC1	·	·	·	-12	·	·
C=CCN1C(=O)S/C(=C\c2ccc(N3CCOCC3)cc2C)C1=O	-11	-29*	-41	3	-5	-6
CCCOc1cccc(C2C(C(=O)c3ccco3)=C(O)C(=O)N2c2nnc(C)s2)c1 (stereo unspecified)	-2	-32*	·	-14	5	14
COc1ccc(-n2c(CN3CCOCC3)nc3ccc([N+](=O)[O-])cc3c2=O)c(OC)c1	10	-1	·	-6	65*	11
COc1ccc(C2C=C(c3cccs3)Nc3nc(CCCO)nn32)cc1 (stereo unspecified)	-6	·	151*	2	8	-6
Cc1c(CN2CCCCC2)c(O)n(CCCO)c(=O)c1C#N	-3	-46*	-4	10	3	2
Oc1c(C=Nc2ccccc2)sc(=S)n1Cc1ccccc1	-7	-43*	-58	-16	1	15
CSc1ncccc1C(=O)Nc1cccc(S(=O)(=O)N(C)c2ccccc2)c1	·	·	·	3	·	·
CC(=O)Nc1ccc(C(=O)CN2C(=O)NC3(CCOc4ccccc43)C2=O)c(F)c1 (stereo unspecified)	·	·	·	16	·	·
Cc1cc(C)cc(-n2c(N)c(C(=O)Nc3c(C)n(C)n(-c4ccccc4)c3=O)c3nc4ccccc4nc32)c1	2	1	12	3	3	13
SMILES	EBNA-1 inhibitor	MEX-5 binding	EBV gp42 block	ZTA DNA inh	core dimer inh	HCV NS3 hel inh
C#Cc1ccc([C@@H]2C=C(C(=O)NCc3ccccc3)O[C@H](OCCCCO)C2)cc1	-8	1	·	-2	52*	·
Cc1cc(C(=O)N/N=C/c2ccc(-c3cccc(Cl)c3Cl)o2)n[nH]1	13	-38*	-66	12	-2	-2
Cc1ccn(CCC(=O)Nc2ccc3c(c2)OCO3)n1	2	-1	·	-5	11	3
COc1ccc(C(=O)Nc2ccc(C(=O)c3ccccc3)cc2)cc1	11	1	·	10	8	·
CC(=O)Nc1cc(OC(C)=O)c2nonc2c1OC(C)=O	7	·	·	70*	1	7
Cc1ccc(NC(=O)c2ccc(=O)[nH]n2)cc1S(=O)(=O)Nc1ccccc1Cl	·	·	·	-1	·	·
CCNC(=O)c1cc2c(=O)n3cccc(C)c3nc2n(CCc2ccccc2)c1=N	-8	-66*	-14	-11	8	1
CCCCCn1c(=O)c(-c2nc3ccccc3[nH]2)c(O)c2ccccc21	-15	0	-13	3	4	0
O=C(NC(=S)Nn1cnc2c(cnn2-c2ccccc2)c1=O)c1ccc(Cl)cc1	9	-2	-13	-3	0	5
COC(=O)c1ccc(COC(=O)CNC(=O)c2ccc(C)s2)cc1	·	·	·	4	·	·
O=C(NC1CCCCC1)C(c1ccco1)N(C(=O)c1csnn1)c1cccc(Cl)c1 (stereo unspecified)	-2	0	·	2	-20	18
CCn1cc(C(=O)O)c(=O)c2cc(F)c(N3CCN(C(=S)NC(=O)c4ccc(F)cc4)CC3)cc21	1	0	3	4	-1	-5
CC1CCCC(NC(=O)CN(C)CC(=O)Nc2cccc(F)c2)C1C (stereo unspecified)	·	·	·	-25	·	·
COc1cc(/C=C2\C(=O)NN(c3ccccc3)C2=O)ccc1OCC(N)=O	-1	1	-15	-7	-5	15
O=C(Nc1ccc2[nH]c3c(c2c1)CCCC3)c1ccco1	0	3	68*	13	47*	17
CC#CC(=O)N1CCCC(Cc2cccc(OC)c2)(C(=O)OCC)C1 (stereo unspecified)	2	0	·	0	-11	11
COCCCNC(=O)CCC(=O)NNc1nc2ccccc2c2nc(C)nn12	2	-50*	7	2	3	5
CC(=O)Oc1ccccc1C(=O)N(C1CCCCC1)C1CCCCC1	-4	-1	·	-18	4	11
COc1ccc(C(=O)N/C(=C\c2cn(S(=O)(=O)N(C)C)c3ccccc23)C(=O)NCCN2CCOCC2)cc1	3	0	·	2	8	-66
CCC(C)(C)NC(=O)C(c1cccn1C)N(C(=O)Cn1nnc2ccccc21)c1ccc(OC)cc1 (stereo unspecified)	3	-29*	-7	-7	1	4
Cc1ccc(NC(=O)CSc2nc(=O)n(CCCN3CCOCC3)c3c2CCCC3)cc1	3	-1	·	11	-3	·
CCCCn1c(NC(=O)c2ccccc2)c(C#N)c2nc3ccccc3nc21	·	·	2	·	·	40*
CS(=O)(=O)Nc1nc2n(n1)C(c1ccccc1)C=C(c1ccc(Br)cc1)N2 (stereo unspecified)	5	-69*	58*	-4	18	12

Screens as filed in PubChem.
